Assay results from ChEMBL document CHEMBL4765404, “Identification of benzofused five-membered sultams, potent dual NOD1/NOD2 antagonists in vitro and in vivo” (Eur J Med Chem, 2020).

Tested on: not listed separately
Assay: Cytotoxicity against human HEK-Blue hNOD1 cells assessed as cell viability measured by SRB assay
Type: cell-based
Conditions: not given
How it was run: (§1)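 Run on the same HEK-Blue hNOD1 (C12-iE-DAP 50 ng/mL) or hNOD2 (MDP 100 ng/mL) wells after SEAP readout, following 3 h compound plus 20 h stimulation. Cells fixed in 80% TCA, 4 °C, 1 h; SRB in 1% acetic acid, 10 min; washed, dried; dye dissolved in 10 mM Tris base; A515. Growth inhibition = (C−T)/C × 100, n = 3.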

With CCCCOC(=O)CC1c2cccc(C)c2S(=O)(=O)N1C(=O)c1cccc(C(F)(F)F)c1 (stereo not drawn) the Activity was “Non-Toxic”.

Tested on: not listed separately
Assay: Cytotoxicity against human HEK-Blue hNOD2 cells assessed as cell viability measured by SRB assay
Type: cell-based
Conditions: not given
How it was run: as §1

In the case of CCCCOC(=O)CC1c2cccc(C)c2S(=O)(=O)N1C(=O)c1cccc(C(F)(F)F)c1 (stereo not drawn), the Activity is reported as “Non-Toxic”.

Target: T1, Nucleotide-binding oligomerization domain-containing protein 2 (Homo sapiens, UniProt Q9HC29)
T1 sequence (Q9HC29 whole entry, the tested form may be a part): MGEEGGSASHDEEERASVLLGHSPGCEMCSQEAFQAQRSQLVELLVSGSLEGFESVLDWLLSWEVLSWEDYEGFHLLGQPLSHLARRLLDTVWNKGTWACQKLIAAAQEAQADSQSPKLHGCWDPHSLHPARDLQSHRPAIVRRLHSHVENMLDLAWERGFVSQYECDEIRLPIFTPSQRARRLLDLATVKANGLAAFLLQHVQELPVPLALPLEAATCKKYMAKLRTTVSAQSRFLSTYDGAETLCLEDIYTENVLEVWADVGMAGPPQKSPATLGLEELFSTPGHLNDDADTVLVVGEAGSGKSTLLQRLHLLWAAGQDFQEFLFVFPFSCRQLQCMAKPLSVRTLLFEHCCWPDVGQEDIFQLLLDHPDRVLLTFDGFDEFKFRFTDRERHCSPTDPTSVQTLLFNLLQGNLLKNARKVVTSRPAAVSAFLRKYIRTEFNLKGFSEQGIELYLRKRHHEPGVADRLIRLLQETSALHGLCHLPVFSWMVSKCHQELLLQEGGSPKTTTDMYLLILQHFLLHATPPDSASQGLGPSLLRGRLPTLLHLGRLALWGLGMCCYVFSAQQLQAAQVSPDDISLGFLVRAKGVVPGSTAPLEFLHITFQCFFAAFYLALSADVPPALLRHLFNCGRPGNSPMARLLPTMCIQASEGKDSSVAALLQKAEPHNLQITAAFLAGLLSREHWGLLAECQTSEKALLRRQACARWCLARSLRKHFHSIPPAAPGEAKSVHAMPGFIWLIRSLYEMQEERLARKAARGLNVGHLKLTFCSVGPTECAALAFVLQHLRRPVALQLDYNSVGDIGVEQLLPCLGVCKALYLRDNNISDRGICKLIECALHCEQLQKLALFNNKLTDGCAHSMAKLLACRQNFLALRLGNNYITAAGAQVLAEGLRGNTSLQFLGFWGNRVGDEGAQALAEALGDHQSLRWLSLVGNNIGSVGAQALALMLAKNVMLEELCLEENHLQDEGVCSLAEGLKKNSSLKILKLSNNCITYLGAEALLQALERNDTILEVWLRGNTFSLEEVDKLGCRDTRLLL
Assay: Antagonist activity at human NOD2 in HEK-Blue hNOD2 cells assessed as reduction in secreted alkaline phosphatase reporter activity at 10 uM preincubated for 3 hrs followed by stimulated with MDP for 20 hrs by Spectrophotometer method
Type: cell-based
Conditions: not given

Point of comparison: CCCCNC(=O)CC1c2cccc(C)c2S(=O)(=O)N1C(=O)c1ccc(C(F)(F)F)cc1 (stereo not drawn), inhibition 17.7%. Against it:
- Cc1cccc2c1S(=O)(=O)N(C(=O)c1ccc(C(F)(F)F)cc1)C2CC(=O)Nc1ccccc1 (stereo not drawn) — higher, 30.3%
- CCCCOC(=O)CC1c2cccc(C)c2S(=O)(=O)N1CC (stereo not drawn) — lower, -1%
- CCCCOC(=O)CC1c2cccc(C)c2S(=O)(=O)N1C(=O)OC (stereo not drawn) — lower, -0.67%
- CCCCOC(=O)/C=C/c1cc(C)cc2c1S(=O)(=O)N(C(=O)c1ccc(C(F)(F)F)cc1)C2CC(=O)OCCCC (stereo not drawn) — higher, 31.4%
- CCCCOC(=O)CC1c2cccc(C)c2S(=O)(=O)N1S(C)(=O)=O (stereo not drawn) — lower, 5.29%
- Cc1cccc2c1S(=O)(=O)N(C(=O)c1ccc(C(F)(F)F)cc1)C2CC(N)=O (stereo not drawn) — lower, -9.14%
- CCCCOC(=O)CC1c2cccc(C)c2S(=O)(=O)N1C(=O)c1ccco1 (stereo not drawn) — lower, 1.83%
- CCCCOC(=O)CC1c2cccc(C)c2S(=O)(=O)N1CCCC (stereo not drawn) — lower, 9.07%
- Cc1cccc2c1S(=O)(=O)N(C(=O)c1ccc(C(F)(F)F)cc1)C2CC(=O)O (stereo not drawn) — lower, 10.3%
- C=CCN1C(CC(=O)OCCCC)c2cccc(C)c2S1(=O)=O (stereo not drawn) — lower, 5.52%
- CCCCOC(=O)CC1c2cccc(C)c2S(=O)(=O)N1CC(=O)c1ccc(C(F)(F)F)cc1 (stereo not drawn) — lower, 7.2%
- CCCCOC(=O)/C=C1\c2cccc(C)c2S(=O)(=O)N1C(=O)c1ccc(C(F)(F)F)cc1 — higher, 54.4%
- CCCCOC(=O)CC1c2cccc(C)c2S(=O)(=O)N1C(C)=O (stereo not drawn) — lower, 6.59%
- CCCCOC(=O)CC1c2cccc(C)c2S(=O)(=O)N1C(=O)c1ccccc1 (stereo not drawn) — higher, 24.3%
- CCCCOC(=O)CC1c2cccc(C)c2S(=O)(=O)N1/C=C\C(=O)OCC (stereo not drawn) — higher, 20.6%
- CCCCOC(=O)CC1c2cccc(C)c2S(=O)(=O)N1C(=O)/C=C/c1ccc(Cl)cc1 (stereo not drawn) — higher, 35%
- CCCCOC(=O)CC1c2cccc(C)c2S(=O)(=O)N1C (stereo not drawn) — lower, 4.63%

Same assay, conditions: filed as antagonist

Point of comparison: CCCCOC(=O)CC1c2cccc(C)c2S(=O)(=O)N1Cc1ccccc1 (stereo not drawn), inhibition 41.4%. Against it:
- CCCCOC(=O)CC1c2cccc(C)c2S(=O)(=O)N1C(=O)c1ccc(C)cc1 (stereo not drawn) — higher, 55.5%
- CCCCOCCC1c2cccc(C)c2S(=O)(=O)N1C(=O)c1ccc(C(F)(F)F)cc1 (stereo not drawn) — higher, 45.9%
- CCCCOC(=O)CC1c2cccc(C)c2S(=O)(=O)N1Cc1ccc(C(F)(F)F)cc1 (stereo not drawn) — higher, 42.5%
- CCCCOC(=O)CC1c2cccc(C)c2S(=O)(=O)N1NC(=O)c1ccc(C(F)(F)F)cc1 (stereo not drawn) — higher, 60%

Target: T1, Nucleotide-binding oligomerization domain-containing protein 2
Assay: Antagonist activity at human NOD2 in HEK-Blue hNOD2 cells assessed as secreted alkaline phosphatase reporter activity preincubated for 3 hrs followed by stimulated with MDP for 20 hrs by Spectrophotometer method
Type: cell-based
Conditions: not given

Point of comparison: Cc1cccc2c1S(=O)(=O)N(C(=O)c1ccc(C(F)(F)F)cc1)C2CC(=O)OC(C)(C)C (stereo not drawn), IC50 4.65 µM. Against it:
- CCCCOC(=O)CC1c2cccc(C)c2S(=O)(=O)N1C(=O)c1ccc(C(F)(F)F)cc1 (stereo not drawn) — 3.9-fold lower, 1.18 µM
- CCCCOC(=O)CC1c2c(F)ccc(C)c2S(=O)(=O)N1C(=O)c1ccc(C(F)(F)F)cc1 (stereo not drawn) — within 1.5-fold, 4.05 µM
- CCCCOC(=O)CC1c2cc(F)cc(C)c2S(=O)(=O)N1C(=O)c1ccc(C(F)(F)F)cc1 (stereo not drawn) — within 1.5-fold, 6.7 µM
- CCCCOC(=O)CC1c2c(OC)ccc(OC)c2S(=O)(=O)N1C(=O)c1ccc(C(F)(F)F)cc1 (stereo not drawn) — 1.5-fold higher, 7.03 µM
- COC(=O)CC1c2cccc(C)c2S(=O)(=O)N1C(=O)c1ccc(C(F)(F)F)cc1 (stereo not drawn) — within 1.5-fold, 3.55 µM
- CCCCOC(=O)CC1c2cc(OC)cc(OC)c2S(=O)(=O)N1C(=O)c1ccc(C(F)(F)F)cc1 (stereo not drawn) — within 1.5-fold, 3.96 µM
- CCCCOC(=O)CC1c2cccc(C(=O)OCCCC)c2S(=O)(=O)N1C(=O)c1ccc(C(F)(F)F)cc1 (stereo not drawn) — within 1.5-fold, 4.29 µM
- CCCCOC(=O)CC1c2cccc(C)c2S(=O)(=O)N1C(=O)c1ccc(C#N)cc1 (stereo not drawn) — within 1.5-fold, 5.45 µM
- CCCCOC(=O)CC1c2cccc(C)c2C(=O)N1C(=O)c1ccc(C(F)(F)F)cc1 (stereo not drawn) — 2-fold lower, 2.36 µM
- CCCCc1nnc(CC2c3cccc(C)c3S(=O)(=O)N2C(=O)c2cccc(C(F)(F)F)c2)o1 (stereo not drawn) — the same, 4.65 µM
- CCCCOC(=O)CC1c2cccc(C)c2S(=O)(=O)N1C(=O)c1ccccc1C(F)(F)F (stereo not drawn) — 9.7-fold lower, 0.48 µM
- CCCCOC(=O)CC1c2cccc(C)c2S(=O)(=O)N1C(=O)c1ccc(Cl)cc1 (stereo not drawn) — 2.7-fold lower, 1.74 µM
- CCCCc1noc(CC2c3cccc(C)c3S(=O)(=O)N2C(=O)c2cccc(C(F)(F)F)c2)n1 (stereo not drawn) — within 1.5-fold, 5.74 µM
- CCCCOC(=O)CC1c2cccc(Cl)c2S(=O)(=O)N1C(=O)c1ccc(C(F)(F)F)cc1 (stereo not drawn) — 3.3-fold lower, 1.39 µM
- CCCCOC(=O)CC1c2cc(C)cc(C)c2S(=O)(=O)N1C(=O)c1ccc(C(F)(F)F)cc1 (stereo not drawn) — 2.5-fold lower, 1.85 µM
- CCCCOC(=O)CC1c2cccc(C)c2S(=O)(=O)N1C(=O)c1cccc(C(F)(F)F)c1 (stereo not drawn) — 5-fold lower, 0.93 µM
- CCCCOC(=O)CC1c2ccc(Cl)c(C)c2S(=O)(=O)N1C(=O)c1ccc(C(F)(F)F)cc1 (stereo not drawn) — 2.1-fold higher, 9.83 µM
